Measured values reported in article PMC9278990 (Nature structural & molecular biology, 2021).
Entries after “also recorded” stand apart in the source; their conditions may differ. No end group written: not given here.

Assays:
FLCN–LDHA complex = test: FLCN-LDHA complex disruption in HEK293; format: cell-based, human; conditions: HEK293, exogenous addition, 6 h; n=3
How it was run: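 HEK293 cells were given exogenous lactate or pyruvate for 6 h. Lysates underwent anti-FLCN IP (antibody 1 h, then protein G agarose 2 h, 4 °C), four washes in lysis buffer, Laemmli elution and immunoblotting alongside whole-cell extracts. Three independent experiments.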

pTyr10-LDHA = test: LDHA activity; format: cell-based, human; conditions: rhodamine B-labeled peptides, pTyr10-LDHA normalized to NT; n=3
How it was run: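 HEK293 cells were treated with 1 μM rhodamine B-labeled peptides for 2 h. Whole-cell lysates were immunoblotted for pTyr10-LDHA, and band density was expressed as fold change versus untreated cells. n = 3.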

LDHA [1] = test: Fluorescence polarization anisotropy binding to LDHA; set-up: species or system human; conditions: rhodamine B-labeled peptide, pH 7.2, 30 min on ice, n = 3
LDHA [2] = test: LDHA kinetics and inhibition assay; format: biochemical, human; conditions: n = 3; for potency as compared to LDHA inhibitor FX11: 2 nM FLCN or 100 nM FLCN-10 versus 60 μM FX11, pH 7.0, 2 mM pyruvate; for mode of LDHA inhibition: 50 mM Tris-HCl pH 7.0, 2 mM pyruvate, varied NADH, 2 nM FLCN or 100 nM FLCN-10
How it was run: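 Reactions contained 50 mM Tris-HCl pH 7.0, 2 mM pyruvate and varied NADH, with test protein (2 nM), test peptide (100 nM) or reference inhibitor FX11 (60 μM). Triplicates, ≥2 independent assays. IC50 came from curve fitting; Ki came from Lineweaver–Burk analysis and IC50-to-Ki conversion.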

dimeric LDHA = test: LDHA activity, predominantly dimeric LDHA; format: biochemical, human; conditions: LDHA 10 ng/μl (predominantly dimeric), increasing amounts of FLCN protein or FLCN-10; n=3
LDHA [3] = test: Cibacron Blue-agarose pulldown of LDHA; format: binding, human; conditions: HEK293 cells overexpressing FLCN; Cibacron blue agarose 1 h at 4 °C; n=3
How it was run: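 Lysates of HEK293 cells expressing empty vector or FLCN-FLAG were incubated with Cibacron Blue agarose for 1 h at 4 °C. LDHA was immunoblotted and the pulldown:input ratio was normalized to vector.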

LDHA [4] = test: Co-immunoprecipitation of FLCN with LDHA; format: binding, human; conditions: expressed in HEK293 cells, FLAG IP, immunoblot
How it was run: (§1)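 Lysates came from transfected HEK293 cells (24 h post-transfection) or, for endogenous FLCN IP, from LDHA or LDHB knockout HAP1 cells. Capture used anti-FLAG or anti-HA agarose (2 h, 4 °C) or anti-LDHA/anti-FLCN antibody (1 h) followed by protein G agarose (2 h, 4 °C). Beads were washed four times in NP40 lysis buffer, eluted in Laemmli buffer and immunoblotted.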

LDHB = test: Co-immunoprecipitation of FLCN with LDHB; format: binding, human; conditions: HEK293 cells, LDHB-FLAG IP; HAP1 cells
How it was run: as §1

LDH = conditions: UOK257 lysates, 2 μg plasmid; n = 3
UOK257 cells = test: Extracellular acidification rate; format: cell-based, human; conditions: n = 8
How it was run: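 UOK257 cells were transfected at 50% confluency in 100-mm dishes (24 h), or left untransfected for peptide treatment. Cells were seeded at 1 × 10^5 per well 24 h before assay and treated immediately before measurement (peptide, 2 h). ECAR was read by Seahorse XF glycolytic stress test. Transfection n = 8, peptide n = 4 independent samples.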

[5] = tested on: LDHA/LDHB chimeric constructs; test: Co-IP of FLCN with LDHA/LDHB chimeric constructs; format: binding, human; conditions: HEK293, co-IP
ccRCC cells = test: Apoptosis in ccRCC cells on FLCN overexpression; format: cell-based, human; conditions: 786-O, Caki-1 and Caki-2, FLAG-tagged FLCN, immunoblot
LDHA [6] = test: Native PAGE of LDHA oligomers; set-up: species or system human
How it was run: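 HEK293 cells were transiently transfected with pcDNA3 constructs (TransIT-2020) for 24 h and lysed. Lysates were mixed with non-denaturing loading buffer (250 mM Tris-HCl pH 6.8, 30% glycerol, 0.05% bromophenol blue; 5× stock) for 5 min at room temperature. Samples were resolved on Tris-HCl gels in native running buffer (25 mM Tris, 192 mM glycine).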

[7] = overexpression of FLCN in HEK293, native PAGE

With CC(O)C(=O)O (centres unmarked) [lactate] the “effect on FLCN–LDHA complex” value (FLCN–LDHA complex) was “much milder effect on dissociation of LDHA from FLCN”.

With CC(=O)C(=O)O [pyruvate] the “effect on FLCN–LDHA complex” value (FLCN–LDHA complex) was “disruption of the FLCN–LDHA complex”.

In the case of “FLCN-1: peptide derived from aa 220–230 of FLCN (QRMNTAFTPFL; also: rhodamine B label (position not given here))”, the “LDHA activity in HEK293 cells” value (pTyr10-LDHA) was “effectively reduced LDHA activity” and the “binding to LDHA (in words)” value (LDHA [1]) was “bound tightly to LDHA”.

For “FLCN-10: decapeptide derived from the FLCN loop region; aa 219–228 (AQRMNTAFTP; also: rhodamine B label (position not given here))”, the “potency as compared to LDHA inhibitor FX11” value (LDHA [2]) was “greatly improved potency”, the “mode of LDHA inhibition” value (LDHA [2]) was “uncompetitively inhibits LDHA” and the “inhibition of dimeric LDHA” value (dimeric LDHA) was “effectively inhibit dimeric”. For the same compound, the “binding to LDHA (in words)” value (LDHA [1]) was “greatly enhanced binding”.

With folliculin [FLCN] the “LDHA binding to Cib-agarose” value (LDHA [3]) was “greatly diminished”, the “binding to LDHA (co-IP)” value (LDHA [4]) was “specifically bound to LDHA” and the “potency as compared to LDHA inhibitor FX11” value (LDHA [2]) was “greatly improved potency”. The “mode of LDHA inhibition” value (LDHA [2]) was “uncompetitively inhibits LDHA; also recorded: uncompetitive inhibitor of LDHA”, the “binding to LDHB (co-IP)” value (LDHB) was “no interaction with LDHB was detected” and the “LDH activity after transfection of 2 μg” value (LDH) was ~ 77%. The “ECAR, transfection of 2 μg plasmid” value (UOK257 cells; UOK257, 2 μg transfection) was “little effect”, the “ECAR, transfection of 8 μg plasmid” value (UOK257 cells; UOK257, 8 μg transfection) was “reduced ECAR to a similar level as the FLCN-replaced control cell line” and the “inhibition of dimeric LDHA” value (dimeric LDHA) was “effectively inhibit dimeric”. The “binding to LDHA with both domains (NC) replaced by LDHB” value ([5]; NC chimeric construct) was “completely abrogated FLCN interaction”, the “binding to LDHA with LDHB N domain or C domain individually” value ([5]; chimeric constructs (first 22 / last 38 amino acids swapped)) was “preserved binding” and the “apoptosis in ccRCC on overexpression” value (ccRCC cells) was “induced apoptosis in ccRCC cells”. For the same compound, the “preference for LDHA oligomeric state” value (LDHA [6]; dimer compared to tetramer) was “prefers binding to the less active LDHA dimer”, the “effect on large oligomeric complexes of LDHA” value (LDHA [6]; [7]) was “decrease in large oligomeric complexes of LDHA” and the “formation of dimeric LDHA species (70 kDa)” value (LDHA [6]; [7]) was “induces formation of a dimeric LDHA species”.
